ChEMBL document CHEMBL4196022, “Alkynyl-containing phenylthiazoles: Systemically active antibacterial agents effective against methicillin-resistant Staphylococcus aureus (MRSA)” (Eur J Med Chem, 2018)
In brackets after ≈: the same amount, converted by molar mass. Activity calls are given as the source filed them. No cut-off for these calls is given here.

What was measured:
[1] = Apparent permeability from apical to basolateral side in human Caco2 cells at 10 uM after 60 mins by LC-MS/MS analysis; format: ADME, cell-based; conditions: caco-2, 1 h
How it was run: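 Caco-2 monolayers were seeded at 1 × 10^5 cells/cm2 and differentiated for three weeks. Test article was at 10 μM (1% DMSO) in HBSS-MES pH 6.5 or HBSS-HEPES pH 7.4 and added to the donor side. Incubation ran 60 min (A→B) or 40 min (B→A), and receiver buffer was analysed by LC/MS/MS. Lucifer yellow and fluorescein checked monolayer integrity. Efflux ratio = Papp(B→A)/Papp(A→B).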

[2] = Terminal phase volume of distribution in Sprague-Dawley rat at 2 uM administered as single iv bolus dose by LC-MS/MS analysis; format: ADME, organism-based; conditions: in vivo, read-out: Vbeta
How it was run: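 Male naïve Sprague-Dawley rats (three animals) received an IV bolus of a 2 μM solution. EDTA-K2 blood was sampled over 12 h post dose. Plasma was protein-precipitated with acetonitrile and quantified by LC/MS/MS. Parameters came from two-compartmental pharmacokinetic analysis.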

Staphylococcus aureus [3] = assay: Antibacterial activity against methicillin-resistant Staphylococcus aureus NRS119 after 20 hrs by broth microdilution assay; format: functional; conditions: NRS119, 20 h
How it was run: (§1)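 Broth microdilution per CLSI in cation-adjusted Mueller Hinton broth. Compounds serially diluted, in triplicate. Incubation at 37 °C for at least 20 hours. MIC taken as the lowest concentration with no visible bacterial growth.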

[4] = Induction of proton motive force collapse in Escherichia coli inverted membrane vesicle in presence of succinate/O2-driven PMF generation system by ACMA-based fluorescence assay; format: functional, cell membranes
How it was run: (§2)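 E. coli inverted membrane vesicles had proton motive force generated either by ATP or by succinate/O2. PMF collapse was followed as a dose response to give EC50, with CCCP as the reference uncoupler.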

Staphylococcus aureus [5] = assay: Antibacterial activity against methicillin-resistant Staphylococcus aureus USA300 in Balb/c mouse skin infection model assessed as reduction in bacterial burden in wounded skin area at 2% administered topically twice daily for 5 consecutive days measured 12 hrs post last dose relative to control; format: functional; design: scale not given: the % may be the effect or the level left
How it was run: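 Female Balb/c mice, 8 weeks old, n=5 per group. Intradermal injection of 40 μL of 1.32×10^9 CFU/mL USA300; a wound formed by ~66 h. Treated topically with a 2% suspension in petroleum jelly twice daily for 5 days; the vehicle group served as control. Wounds excised 12 h after the last dose, homogenized in PBS and plated on mannitol salt agar; sites also observed for redness and swelling.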

Staphylococcus aureus [6] = assay: Ratio of MBC to MIC for methicillin-resistant Staphylococcus aureus USA300; format: functional
How it was run: (§3)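 MBC/MIC ratio. […] MBC by plating no-growth wells onto tryptic soy agar at 37 °C for at least 18 h; taken as the concentration giving 99.9% growth inhibition.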

[7] = Induction of proton motive force collapse in Escherichia coli inverted membrane vesicle in presence of ATP-driven PMF generation system by ACMA-based fluorescence assay; format: functional, cell membranes; how it was run: as §2
Staphylococcus aureus [8] = assay: Bactericidal activity against methicillin-resistant Staphylococcus aureus NRS107 up to 18 hrs by broth microdilution assay; format: functional; conditions: NRS107, 18 h, read-out: MBC99.9
Staphylococcus aureus [9] = assay: Potency index, ratio of vancomycin MIC to compound MIC for antibacterial activity against vancomycin-resistant Staphylococcus aureus VRS10; format: functional
J774 = assay: Cytotoxicity against mouse J774 cells assessed as reduction in cell viability up to 8 ug/ml after 24 hrs by MTS assay; format: cell-based; conditions: j774, 24 h
How it was run: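 J774 murine macrophages were grown in DMEM with 10% FBS at 37 °C, 5% CO2. Compounds were tested at 8, 16 and 32 μg/mL in triplicate for 24 h, with a DMSO-matched control. MTS was added for 4 h and absorbance read at 490 nm. Viability is given as % of DMSO control (mean ± SD); Student t-test with Holm-Sidak test.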

Staphylococcus aureus [10] = assay: Bactericidal activity against methicillin resistant vancomycin-resistant Staphylococcus aureus VRS12 up to 18 hrs by broth microdilution assay; format: functional; conditions: VRS12, 18 h, read-out: MBC99.9
How it was run: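 MBC set up from the MIC plates. Aliquots from wells with no growth spotted onto tryptic soy agar and incubated at 37 °C for at least 18 hours. MBC taken as the lowest concentration giving 99.9% inhibition of bacterial growth.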

Staphylococcus aureus [11] = assay: Bactericidal activity against methicillin-resistant Staphylococcus aureus NRS123 (USA400) at 4 times MIC after 24 hrs by time kill assay; format: functional, organism-based
Staphylococcus aureus [12] = assay: Ratio of MBC to MIC for vancomycin-resistant Staphylococcus aureus VRS12; format: functional; how it was run: as §3
Staphylococcus aureus [13] = assay: Antibacterial activity against vancomycin-resistant Staphylococcus aureus VRS12 after 20 hrs by broth microdilution assay; format: functional; conditions: VRS12, 20 h; how it was run: as §1
[14] = target: T1, Undecaprenyl-diphosphatase (Escherichia coli (strain K12), UniProt P60932); assay: Inhibition of Escherichia coli UPPP expressed in Escherichia coli C41(DE3) using FPP as substrate preincubated for 15 mins followed by substrate addition measured after 20 mins by malachite green assay
T1 sequence (P60932 whole entry): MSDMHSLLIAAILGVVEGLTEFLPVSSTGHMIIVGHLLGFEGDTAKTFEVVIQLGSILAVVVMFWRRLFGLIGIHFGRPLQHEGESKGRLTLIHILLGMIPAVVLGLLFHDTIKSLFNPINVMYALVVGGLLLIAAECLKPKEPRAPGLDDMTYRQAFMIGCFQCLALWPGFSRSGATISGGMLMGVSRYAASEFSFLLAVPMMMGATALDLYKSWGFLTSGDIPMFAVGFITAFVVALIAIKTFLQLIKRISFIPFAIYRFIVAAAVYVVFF

Staphylococcus aureus [15] = assay: Ratio of MBC to MIC for methicillin-resistant Staphylococcus aureus NRS107; format: functional; how it was run: as §3
Staphylococcus aureus [16] = assay: Inhibition of UPPS/UPPP in vancomycin-resistant Staphylococcus aureus VRS10 assessed as potentiation of vancomycin-induced antibacterial activity by measuring fold reduction in vancomycin MIC at 0.5 times MIC preincubated for 30 mins followed by vancomycin addition measured after 20 to 22 hrs by broth microdilution assay relative to control
How it was run: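 VRS10 suspension pre-exposed to compound at ½ × MIC for 30 min at room temperature. […] Incubation at 37 °C for 20–22 h before the MIC was read; untreated bacteria served as control.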

Staphylococcus aureus [17] = assay: Antibacterial activity against methicillin-resistant Staphylococcus aureus USA300 after 20 hrs by broth microdilution assay; format: functional; conditions: USA300, 20 h; how it was run: as §1
Staphylococcus aureus [18] = assay: Ratio of MBC to MIC for methicillin-resistant Staphylococcus aureus NRS119; format: functional; how it was run: as §3
[19] = Apparent permeability from basolateral to apical side in human Caco2 cells at 10 uM after 60 mins by LC-MS/MS analysis; format: ADME, cell-based; conditions: caco-2, 1 h
[20] = Selectivity index, ratio of toxic concentration for human HRT18 cells to MIC for methicillin-resistant Staphylococcus aureus; format: toxicity; conditions: read-out: Selectivity Index
Staphylococcus aureus [21] = assay: Antibacterial activity against methicillin-resistant Staphylococcus aureus NRS107 after 20 hrs by broth microdilution assay; format: functional; conditions: NRS107, 20 h; how it was run: as §1
Staphylococcus aureus [22] = assay: Bactericidal activity against methicillin-resistant Staphylococcus aureus USA300 up to 18 hrs by broth microdilution assay; format: functional; conditions: USA300, 18 h, read-out: MBC99.9
Staphylococcus aureus [23] = assay: Bactericidal activity against methicillin-resistant Staphylococcus aureus NRS119 up to 18 hrs by broth microdilution assay; format: functional; conditions: NRS119, 18 h, read-out: MBC99.9

C/C(=N\NC(=N)N)c1sc(-c2ccc(C#CC3CC3)cc2)nc1C
Papp [1]: 0.05 ×10⁻⁶ cm/s
Vd at 2 µM [2]: 18.5 L
MIC (Staphylococcus aureus [3]): 2 µg/mL (≈ 5.93 µM)
EC50 [4]: 28 µM
Activity (Staphylococcus aureus [5]): 73%
Ratio (Staphylococcus aureus [6]): <=3
EC50 [7]: 24 µM
MBC (Staphylococcus aureus [8]): 2 µg/mL (≈ 5.93 µM)
Ratio (Staphylococcus aureus [9]): >100
Activity (J774): Non-Toxic
MBC (Staphylococcus aureus [10]): 2 µg/mL (≈ 5.93 µM)
Activity (Staphylococcus aureus [11]): Active
Ratio (Staphylococcus aureus [12]): <=3
MIC (Staphylococcus aureus [13]): 2 µg/mL (≈ 5.93 µM)
IC50 [14]: 8.1 µM
Ratio (Staphylococcus aureus [15]): <=3
fold change (FC) (Staphylococcus aureus [16]): 512
MIC (Staphylococcus aureus [17]): 2 µg/mL (≈ 5.93 µM)
Ratio (Staphylococcus aureus [18]): <=3
Papp [19]: 0.35 ×10⁻⁶ cm/s
selectivity ratio [20]: 7 to 31
MIC (Staphylococcus aureus [21]): 2 µg/mL (≈ 5.93 µM)
MBC (Staphylococcus aureus [22]): 4 µg/mL (≈ 11.9 µM)
MBC (Staphylococcus aureus [23]): 2 µg/mL (≈ 5.93 µM)
